The values that follow come from ChEMBL document CHEMBL4513216, “Probing the Open Global Health Chemical Diversity Library for Multistage-Active Starting Points for Next-Generation Antimalarials” (ACS Infect Dis, 2020).

A short description of this series: Toxicity liver stage against HepG2, at 10uM. Further details: test concentration 10 uM, cell line HepG2-A16-CD81EGFP. It is filed as cell-based. Particulars: human, HepG2-A16-CD81EGFP cells; read-out: INHIBITION
The method, boiled down: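 Uninfected HepG2-A16-CD81EGFP cells, 3 × 10^3 per well, 1536-well, plated on prespotted compound at 10 μM final, parasite-free screening media added to match infected plates; puromycin 10 μM positive, DMSO 0.5% negative; run in parallel with 48 h PbLuc assay at 37 °C, 5% CO2; viability by CellTiter-Glo luminescence, normalized to controls.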
As for `N#Cc1cccc(NC(=O)N[C@H](CO)Cc2ccc(O)cc2)c1`, the cytotoxicity at 10 µM is 0.597%.

Consider `Cc1ccc(F)c(-n2nnc(C(=O)O)c2-c2ccncc2)c1`, for which the cytotoxicity at 10 µM was -4.89%.

`C=C(C)CN(CC)Cc1nc(CC)no1`: the cytotoxicity at 10 µM amounted to 12.6%.

On to `Cc1ccc(CNC(C)c2nnc3n2CCCC3)o1` (stereo unspecified), for which the cytotoxicity at 10 µM was -7.17%.

Regarding `c1cnc(NCc2cncc3c2CCN(Cc2ccsc2)C3)nc1`, the cytotoxicity at 10 µM was -74.4%.

As for `Cc1ccc(S(=O)(=O)N2C[C@H]3C[C@H](NC(=O)C(C)C)[C@H]3C2)cc1`, the cytotoxicity at 10 µM was -4.59%.

Regarding `CCn1c(CN2CCN(CCO)CC2)nc2c(F)cccc21`, the cytotoxicity at 10 µM is -8.83%.

For the compound `CCOC(=O)CCNC(=O)c1cc(Cl)cc2cccnc12`, the cytotoxicity at 10 µM turned out to be 15%.

In the case of `O=C(COc1cccc(F)c1)N1C[C@@H](CN2CCCC2)C[C@H](CO)C1`, the cytotoxicity at 10 µM is 3.94%.

Consider `O=C(O)[C@@H]1CN(C(=O)CSCCN2CCCC2)C[C@H]1c1ccccc1`, for which the cytotoxicity at 10 µM was -12.1%.

On to `COc1ccc(-c2noc(CN3CCCC3Cn3cccn3)n2)cc1` (stereo unspecified), for which the cytotoxicity at 10 µM was determined as 2.88%.

Turning to `CN1CCN(CCCNS(=O)(=O)Cc2ccccc2F)CC1`, the cytotoxicity at 10 µM is -11.1%.

Regarding `Cc1ccccc1-c1cncc(C2CCN(Cc3cnn(C)c3)CC2)n1`, the cytotoxicity at 10 µM was -30.6%.

For the compound `Cn1cc(CCC(=O)N2C[C@@H]3CC[C@H]2CN(Cc2cccnc2)C3)cn1`, the cytotoxicity at 10 µM was -12.4%.

As to `CCN1CCC(NC(=O)NCC(O)c2ccc(Cl)c(F)c2)CC1` (stereo unspecified), the cytotoxicity at 10 µM is -3.82%.

Take `CC(N)C(=O)N1CCC(Oc2cccc(C(F)(F)F)c2)CC1` (stereo unspecified): the cytotoxicity at 10 µM was -8.54%.

For `c1ccc(Cc2nc(CNC3CCOC4(CCOCC4)C3)no2)cc1` (stereo unspecified), the cytotoxicity at 10 µM is -10.6%.

For the compound `CCC(CC)(CNC(=O)OC(C)(C)C)NC(=O)c1cnccn1`, the cytotoxicity at 10 µM is -8.56%.

In the case of `c1cnnc(N2CCCC2CNc2ncnc3ccsc23)c1` (stereo unspecified), the cytotoxicity at 10 µM is -8.87%.

`CC(NC(=O)c1cccc(CCC(C)(C)O)c1)c1nnc(N)s1` (stereo unspecified): the cytotoxicity at 10 µM stood at 1.16%.

In the case of `CC(C)OCCCNC(=O)c1ccc(-c2ccco2)[nH]c1=O`, the cytotoxicity at 10 µM was -4.45%.

With `CCOc1ccc(Br)cc1S(=O)(=O)N(CC)Cc1ccc(N(C)C)cc1`, the cytotoxicity at 10 µM was found to be 14.1%.

Consider `CCOc1ccc2[nH]c(=O)c(CN3CCN(S(N)(=O)=O)CC3)cc2c1`, for which the cytotoxicity at 10 µM is -6.39%.

In the case of `COc1cc2nc(C)sc2cc1NC(=O)C(C)NC(N)=O` (stereo unspecified), the cytotoxicity at 10 µM is -9.93%.

Turning to `Cc1cccc(CN2CCN(Cc3ccccc3)CC(O)C2)n1` (stereo unspecified), the cytotoxicity at 10 µM was -8.42%.

For the compound `CCOc1cc2c(cc1CN1CCC3(CC1)CNC(=O)C3)CCC2`, the cytotoxicity at 10 µM was -2.04%.

Consider `CCN1c2ccc(-c3cncn3CCCn3ccnc3C)cc2CC1C` (stereo unspecified), for which the cytotoxicity at 10 µM is -1.25%.

Turning to `CCN(C(=O)CN1CCn2c(nnc2C2CC2)C1)C1=CCCCC1`, the cytotoxicity at 10 µM turned out to be 10%.

Turning to `CC(=O)NCc1nnc2n1CCN(c1ncnc3c(C)csc13)CC2`, the cytotoxicity at 10 µM turned out to be 4.71%.

With `O=C(NCc1cc[nH]n1)NCC(O)c1ccc(F)cc1F` (stereo unspecified), the cytotoxicity at 10 µM was found to be 1.78%.

As to `CCn1nc(CC(C)C)cc1C(=O)NCCCN1CCOCC1`, the cytotoxicity at 10 µM was 1.6%.

As for `Cc1ccc(-c2nn(-c3cccc(F)c3)cc2CN(C)CCO)o1`, the cytotoxicity at 10 µM stood at 11.6%.

`Cc1nc(CN(C)C(=O)CN(C)C)nc2c1CCC(=O)N2CCC(C)C`: the cytotoxicity at 10 µM is -10.5%.

Consider `Cc1cccc(C(=O)N2CCN(CCOC(C)C)CC2)n1`, for which the cytotoxicity at 10 µM was -0.0394%.

With `CCCC(=O)NCCc1nc2cc(-c3ccc(OC)cc3)ncn2n1`, the cytotoxicity at 10 µM came out at 5.26%.

For `COc1cccc(N2CCN(CC(O)c3cc(C)sc3C)CC2)c1` (stereo unspecified), the cytotoxicity at 10 µM is 2.24%.

Regarding `Cc1ccc(CNC(=O)Nc2nnc(C3CC3)s2)n1C`, the cytotoxicity at 10 µM was -1.61%.

With `Cc1csc(C2CCCCN2C(=O)c2c[nH]c(C)n2)n1` (stereo unspecified), the cytotoxicity at 10 µM is -33.7%.

Consider `O=C(c1cc[nH]n1)N1CCCC1C1CCN(Cc2ccccc2)CC1` (stereo unspecified), for which the cytotoxicity at 10 µM came to 1.98%.

As for `COc1ccccc1-c1ccc(C(=O)N2C[C@@H]3CC[C@H]2CN(C)C3)cc1`, the cytotoxicity at 10 µM was -18.2%.

`Cc1nn(C)c(Cl)c1C1CCCN1CC(=O)N1CCCCC1` (stereo unspecified): the cytotoxicity at 10 µM came to 0.347%.

As to `CNC(=O)C1CN(c2ccnc(C)n2)CCN(C2CCOCC2)C1` (stereo unspecified), the cytotoxicity at 10 µM is -0.762%.

`Cn1ccnc1CN1CCC(c2nnc(Cn3cccn3)n2C)CC1`: the cytotoxicity at 10 µM was 17.4%.

In the case of `O=C1CCC2(CCC(NC(=O)NCc3ccccc3)CC2)N1` (stereo unspecified), the cytotoxicity at 10 µM was -0.0957%.

`O=S(=O)(C1CC1)N1CC[C@@H](OCC2CC2)[C@@H]1Cc1ccncc1`: the cytotoxicity at 10 µM was found to be 10.9%.

Regarding `Cc1cc(CN(CCO)c2ccccc2)on1`, the cytotoxicity at 10 µM was -14.7%.

Take `CCOc1nnc(CN2CCN(CCOC)C(C)C2)s1` (stereo unspecified): the cytotoxicity at 10 µM is -11.1%.

For `Cc1ccn(-c2ccc(NCc3ccccc3F)nn2)n1`, the cytotoxicity at 10 µM came to 3.66%.

As to `CCOc1ccc(CC(=O)N2CCN(c3nccn3C)CC2)cc1`, the cytotoxicity at 10 µM came out at 6.85%.

As for `CCCn1ncnc1C(C)NC(=O)C1CCN(CC(N)=O)CC1` (stereo unspecified), the cytotoxicity at 10 µM is -140%.

As for `Cc1cccc(-n2ncc3c(=O)n(CCN4CCCCC4)cnc32)c1C`, the cytotoxicity at 10 µM is -6.57%.

For `CN(C)C(=O)CN1C[C@H]2CC[C@@H](C1)N(C/C=C/c1ccc(F)cc1)C2`, the cytotoxicity at 10 µM is -7.65%.

As for `CN(C)c1cc2c(nn1)CCN(C(=O)c1cc3ccccc3[nH]c1=O)C2`, the cytotoxicity at 10 µM was 3.99%.

With `Cc1csc(N2CCN(C3CCc4ccccc4C3)CC2)n1` (stereo unspecified), the cytotoxicity at 10 µM came out at 2.01%.

In the case of `OCc1ccc(CN2CCC(n3cc(-c4ccc(F)cc4)nn3)CC2)o1`, the cytotoxicity at 10 µM was determined as 5.54%.

`CNC(=O)c1cc2c(nc1N(C)C)CCN(S(=O)(=O)N(C)C)CC2`: the cytotoxicity at 10 µM is -138%.

For the compound `Cc1cc(CNC(=O)N2CCCN(Cc3ccccc3)CC2)no1`, the cytotoxicity at 10 µM was -8.26%.

Consider `CCOc1ccccc1NC(=O)NCCc1ccoc1`, for which the cytotoxicity at 10 µM is -1.18%.

`COCC(=O)N1CCCC1c1ccnc(Nc2cnccn2)n1` (stereo unspecified): the cytotoxicity at 10 µM was -4.3%.

For `Cc1csc(CN2C[C@H](NC(=O)C3CCOCC3)[C@@H](C(C)C)C2)n1`, the cytotoxicity at 10 µM was determined as 6.99%.

Regarding `COc1ccc(CNCC2CN(C3CC3)CCO2)cc1C` (stereo unspecified), the cytotoxicity at 10 µM was -8.01%.

Regarding `CC(C)NC(=O)CC(C)NCc1ccc(F)cc1Cl` (stereo unspecified), the cytotoxicity at 10 µM is -40.7%.

In the case of `COC(=O)c1ccc(F)c(S(=O)(=O)Nc2ccc(C(N)=O)cc2)c1`, the cytotoxicity at 10 µM turned out to be 3.63%.

With `COc1cc2nc3n(c(=O)c2cc1OC)CCN(C(=O)C(C)(C)C)CC3`, the cytotoxicity at 10 µM was -13.5%.

Take `Cc1cc(N2CCC(NC(=O)CCc3cnn(C)c3)CC2)nc(C)n1`: the cytotoxicity at 10 µM was -2.01%.

`CC(C)(C)OC(=O)N1CCN(c2ccc(F)cc2)CC1C(=O)O` (stereo unspecified): the cytotoxicity at 10 µM is -1.73%.

As for `O=C(C1CC1)N1CC[C@H]2[C@@H]1CCC(=O)N2c1ccccc1`, the cytotoxicity at 10 µM was found to be 10.8%.

As to `Cc1ccc(S(=O)(=O)Nc2ccc(N3CCOCC3)cn2)cc1`, the cytotoxicity at 10 µM worked out at 3.92%.

Regarding `O=C(Cn1cc(-c2ccccc2)ncc1=O)Nc1nc(C2CC2)n[nH]1`, the cytotoxicity at 10 µM worked out at 6.2%.

Turning to `Cc1oncc1C(=O)NCc1ccnc(OCC(F)(F)F)c1`, the cytotoxicity at 10 µM was -3.39%.

Regarding `CC(C)c1nccn1CCCNC(=O)c1ccc(-c2ccncc2)nc1`, the cytotoxicity at 10 µM was -9.77%.
